mIAP inh – mouse IAP inhibition. purified mouse IAP, CDP-Star luminescence, 30 min. inhibition, % at 10 µM. 330,000 tested, 0.2% active;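 active = inhibition of at least 40% at 10 µM in the primary screen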;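 note: plate controls were DMSO with enzyme for no effect and no enzyme wells for full effect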
mIAP act – mouse IAP activation. muIAP, CDP-Star luminescence, 30 min; active compounds read high; 1 = vehicle-only enzyme signal, 0 = enzyme-free wells. activation factor at 10 µM. 330,000 tested, 0.24% active;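 active = activation factor of at least 2 at 20 µM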
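System: mouse IAP enzyme. Reagent: CDP-Star chemiluminescent phosphatase substrate. Benchmarks: DMSO wells, no-enzyme wells. Times: 30 min enzyme-substrate-compound incubation at room temperature. Detection: luminescence from enzymatic CDP-Star hydrolysis. Doses: test compounds delivered from DMSO solution.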
hIAP block – blocks human intestinal alkaline phosphatase | purified IAP, CDP-Star luminescence, 30 min | inhibition, % at 10 µM | 330,000 tested, 0.12% active | AID 2544;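 active = inhibition reaching a set limit with compound at 10 µM in the primary screen, cut at about 35% in these data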;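 note: plate controls were DMSO wells with enzyme for no effect and no-enzyme buffer wells for full effect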
Target sequence (P09923 whole entry, looked up): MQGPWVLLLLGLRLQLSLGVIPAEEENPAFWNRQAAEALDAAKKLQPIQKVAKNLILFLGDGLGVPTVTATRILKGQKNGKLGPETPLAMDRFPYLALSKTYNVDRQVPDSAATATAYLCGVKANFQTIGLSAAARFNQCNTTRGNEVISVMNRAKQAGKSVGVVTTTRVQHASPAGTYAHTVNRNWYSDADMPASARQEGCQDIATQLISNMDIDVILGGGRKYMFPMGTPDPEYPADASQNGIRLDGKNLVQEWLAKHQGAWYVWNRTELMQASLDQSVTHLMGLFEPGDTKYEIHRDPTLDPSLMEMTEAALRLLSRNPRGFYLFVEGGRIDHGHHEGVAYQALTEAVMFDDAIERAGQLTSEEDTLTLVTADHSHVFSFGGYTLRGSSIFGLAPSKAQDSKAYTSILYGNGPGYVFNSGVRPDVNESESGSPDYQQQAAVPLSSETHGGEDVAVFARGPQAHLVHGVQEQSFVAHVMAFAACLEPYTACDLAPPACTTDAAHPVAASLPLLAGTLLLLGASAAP
hIAP act – human IAP activation; AID 2524; purified human IAP, CDP-Star luminescence, 30 min; active compounds read high; 1 = vehicle-only enzyme, 0 = enzyme-free background; 330,000 tested, 0.16% active; P09923; activation factor at 10 µM;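 active = activation factor of the enzyme at least 2-fold when tested at 20 µM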
bIAP inhibitor – blocks bovine intestinal alkaline phosphatase activity; purified bovine IAP, CDP-star luminescence, 30 min; inhibition, % at 20 µM; 190,000 tested, under 10 active;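 active = over 50% inhibition of intestinal alkaline phosphatase at 20 µM in the single-dose screen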
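Assay system: bovine IAP enzyme; medium: DEA buffer 100 mM, pH 9.8, with MgCl2 1.0 mM, ZnCl2 0.02 mM; doses: 20 µM single dose; incubation: enzyme reaction for 30 min at room temperature; detection: CDP-star luminescence signal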
bIAP activator – increases bovine intestinal alkaline phosphatase activity | purified bovine IAP, CDP-star luminescence, 30 min; active compounds read high; fold of DMSO-control signal, blank-subtracted | activation factor at 20 µM | 200,000 tested, 0.17% active | AID 1016;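 active = activation factor of 2 or more at 20 µM, a signal rise over negative controls twice the positive control's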
hIAP act conf – human IAP activation confirmation; 880 tested, 10% active; purified IAP, CDP-Star luminescence, 30 min; active compounds read low; shares compounds with hIAP act; activation (%Activity, negative = activation), % at 8.3 µM;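 active = at least twofold enzyme activation in any of six single-dose repeats, which the averaged readout prints as negative percent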
The depositor's hits bear a star. Compounds with a hit are over-represented: about 0.79% of the library has one in this group of screens.

How did N#Cc1ccc(OCC(=O)NNC(=S)NC(=O)C2CC2)cc1 do in these assays?
mIAP inh: 22; mIAP act: 0.78; hIAP block: -121; hIAP act: 2.2*; hIAP act conf: 0

What do the screens show for `CCc1ccc(C(=O)NNC(=O)c2n[nH]c(=O)c3ccccc23)cc1`?
mIAP inh: 12; mIAP act: 0.89; hIAP block: -67; hIAP act: 1.7

What do the screens show for `Cc1noc(C)c1NC(=O)N(C)C[C@H]1Oc2ccc(NC(=O)NC(C)C)cc2C(=O)N([C@H](C)CO)C[C@H]1C`?
mIAP inh: -22; mIAP act: 1.2; hIAP block: 2; hIAP act: 0.98

Results for COc1ccc(OC)c(C(=O)NC(CC(N)=O)c2ccc(NCc3ccccn3)c([N+](=O)[O-])c2)c1 (stereo not given) ?
mIAP inh: 2; mIAP act: 0.98; hIAP block: 26; hIAP act: 0.74

Results for O=C(N/N=C/c1ccc2cccnc2c1)c1nc2ccccc2c(=O)[nH]1 ?
mIAP inh: 9; mIAP act: 0.91; hIAP block: -167; hIAP act: 2.7*; hIAP act conf: -193*

What do the screens show for `C/C(=C/c1ccccc1)C(=O)N1CCN(c2ccc(F)cc2)CC1`?
mIAP inh: 7; mIAP act: 0.93; hIAP block: 0; hIAP act: 1

Results for CCCn1c(C(O)c2ccc(C)cc2)nc2ccccc21 (stereo not given) ?
mIAP inh: 8; mIAP act: 0.92; hIAP block: -21; hIAP act: 1.2

What do the screens show for `COc1cccc(CNC(=O)CCc2nc3cc(S(=O)(=O)N4CCOCC4)ccc3n2C)c1`?
mIAP inh: 3; mIAP act: 0.97; hIAP block: -2; hIAP act: 1

Results for CC(C)CCNc1ncnc2c1nnn2Cc1ccccc1Cl ?
mIAP inh: 4; mIAP act: 0.96; hIAP block: 80*; hIAP act: 0.2; bIAP inhibitor: 7; bIAP activator: 0.9; hIAP act conf: 40

How did COc1cccc(NC(=O)NC2CCN(Cc3nnnn3Cc3ccc4c(c3)OCO4)CC2)c1 do in these assays?
mIAP inh: -150; mIAP act: 2.5*; hIAP block: -48; hIAP act: 1.5

What do the screens show for `O=C(NC(=S)NNC(=O)c1ccccc1O)c1cccnc1`?
mIAP inh: 17; mIAP act: 0.83; hIAP block: -106; hIAP act: 2.1*; bIAP inhibitor: -8; bIAP activator: 1.1; hIAP act conf: -1

What do the screens show for `CCCCN1/C(=C/c2ccc3ccccc3[n+]2CC)Sc2ccccc21`?
mIAP inh: 8; mIAP act: 0.92; hIAP block: 18; hIAP act: 0.82; bIAP inhibitor: 40; bIAP activator: 0.6

What do the screens show for `C[C@@H]1CN([C@H](C)CO)C(=O)c2cc(NC(=O)Nc3ccc(C(F)(F)F)cc3)ccc2O[C@H]1CN(C)S(=O)(=O)c1cccs1`?
mIAP inh: -69; mIAP act: 1.7; hIAP block: 0; hIAP act: 1

What do the screens show for `O=C1C2C3C=CC(C3)C2C(=O)N1c1n[nH]c(-c2ccccc2)n1` (stereo not given)?
mIAP inh: 0; mIAP act: 1; hIAP block: 5; hIAP act: 0.95; bIAP inhibitor: 47; bIAP activator: 0.5

How did CN(CC(=O)Nc1ccccc1Cl)C(=O)COC(=O)c1cnccn1 do in these assays?
mIAP inh: -3; mIAP act: 1; hIAP block: 35*; hIAP act: 0.65; hIAP act conf: -1

Results for Cc1cccc(NC(=O)c2nc[nH]c2C(=O)NCCCCNC(=O)c2[nH]cnc2C(=O)Nc2cccc(C)c2)c1 ?
mIAP inh: -3; mIAP act: 1; hIAP block: -44; hIAP act: 1.4

What do the screens show for `Cn1cccc1CC(=O)NNC(=S)Nc1ccc(Cl)cc1`?
mIAP inh: 4; mIAP act: 0.96; hIAP block: -110; hIAP act: 2.1*; bIAP inhibitor: -4; bIAP activator: 1

Screening results as filed in PubChem BioAssay.
